# Measurements: ChEMBL document CHEMBL1125074, “Autoxidation of the serotonergic neurotoxin 5,7-dihydroxytryptamine” (J Med Chem, 1990)
# How the values were obtained:
# [1] = Dissociation constant (pKa) was determined by spectrophotometric method; assay type: physicochemical
# In short: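 Compound (ca. 0.1 mM) first dissolved in phosphate buffer pH 2.2 (μ = 0.1); UV-visible spectrum recorded, then pH raised in ca. 0.5-unit steps to pH 10 with NaOH, spectrum taken at each step. pKa calculated from the pH-dependent shift in λmax of the two intense UV bands.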
# [2] = Compound was autooxidized for 2 hour at 37 degree Celsius in pH 7.4 Pseudo-first-order rate constant; assay type: ADME; details: pH 7.4, 2 h
# In short: (§1)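 5,7-DHT (0.5–1.0 mM) autoxidised at 37 °C in pH 7.4 phosphate buffer (μ = 0.2), with air vigorously bubbled through. Loss of 5,7-DHT was followed by HPLC peak area (reversed-phase RP-18; triethylamine/acetic acid mobile phase, pH 3.30; UV detection at 254 nm). The rate constant came from linear ln(peak area) vs time plots over the first 2 h.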
# [3] = Compound was autooxidized for 2 hour at 37 degree Celsius in pH 7.4 phosphate buffer Pseudo-first-order rate constant; assay type: ADME; details: pH 7.4, 2 h; in short: as §1
# [4] = Compound was autooxidized for 2 hour at 37 degree Celsius in pH 7.4 phosphate buffer pseudo-first-order rate constant 0.1 mM EDTA; assay type: ADME; details: pH 7.4, 2 h
# [5] = Pseudo-first-order rate constant was determined in pH 7.4 phosphate buffer in presence 0.5 mM EDTA; assay type: ADME
# [6] = Pseudo-first-order rate constant was determined in pH 7.4 phosphate buffer in presence 50 mM EDTA; assay type: ADME
# [7] = Pseudo-first-order rate constant was determined in pH 7.4 phosphate buffer in presence 70 mM EDTA; assay type: ADME
# [8] = Dissociation constant (pKa) was reported after potentiometric titration with 0.2 mM KOH; assay type: physicochemical
# Mus musculus = species on record: Mus musculus; assay: Compound was evaluated for lethal dose against mouse brain; assay type: toxicity, organism-based; details: in vivo
# [9] = Half-life was reported for slow rate of autooxidation reaction; assay type: ADME
# [10] = Half-life was reported for stability at pH 8; assay type: physicochemical; details: buffer
smiles,measurement,setting,value
NCCc1c[nH]c2c1C(=O)C(O)=C(C1=C(O)c3[nH]cc(CCN)c3C(=O)C1=O)C2=O,pKa,[1],6.5
NCCc1c[nH]c2c(O)cc(O)cc12,K,[2],0.046 min⁻¹
same,K,[3],0.012 min⁻¹
same,K,[4],0.012 min⁻¹
same,K,[5],0.017 min⁻¹
same,K,[6],0.014 min⁻¹
same,K,[7],0.015 min⁻¹
same,pKa,[8],4.8
NCCc1c[nH]c2c1C(=O)C(=O)C=C2O,pKa,[1],5.6
same,LD50,Mus musculus,21 µg
CC1(C)CC=CN1[O],half-life,[9],1 min
same,half-life,[10],35 min
